Blank lines part the entries; values can stand above or below the compound they belong to. Calls of active or inactive are those of the source. The calls are words filed in the database; no cut-off is given here.
How the values were obtained:
[1] = molecular target: T1, DNA (cytosine-5)-methyltransferase 1 (Homo sapiens, UniProt P26358); assay: Inhibition of full length His-tagged human DNMT1 using SAM/[methyl-3H]SAM assessed as reduction of methylation in biotinylated hemimethylated DNA duplex at 32 uM after 1 hr by scintillation counting method relative to control
T1 sequence (P26358 whole entry, the tested form may be a part): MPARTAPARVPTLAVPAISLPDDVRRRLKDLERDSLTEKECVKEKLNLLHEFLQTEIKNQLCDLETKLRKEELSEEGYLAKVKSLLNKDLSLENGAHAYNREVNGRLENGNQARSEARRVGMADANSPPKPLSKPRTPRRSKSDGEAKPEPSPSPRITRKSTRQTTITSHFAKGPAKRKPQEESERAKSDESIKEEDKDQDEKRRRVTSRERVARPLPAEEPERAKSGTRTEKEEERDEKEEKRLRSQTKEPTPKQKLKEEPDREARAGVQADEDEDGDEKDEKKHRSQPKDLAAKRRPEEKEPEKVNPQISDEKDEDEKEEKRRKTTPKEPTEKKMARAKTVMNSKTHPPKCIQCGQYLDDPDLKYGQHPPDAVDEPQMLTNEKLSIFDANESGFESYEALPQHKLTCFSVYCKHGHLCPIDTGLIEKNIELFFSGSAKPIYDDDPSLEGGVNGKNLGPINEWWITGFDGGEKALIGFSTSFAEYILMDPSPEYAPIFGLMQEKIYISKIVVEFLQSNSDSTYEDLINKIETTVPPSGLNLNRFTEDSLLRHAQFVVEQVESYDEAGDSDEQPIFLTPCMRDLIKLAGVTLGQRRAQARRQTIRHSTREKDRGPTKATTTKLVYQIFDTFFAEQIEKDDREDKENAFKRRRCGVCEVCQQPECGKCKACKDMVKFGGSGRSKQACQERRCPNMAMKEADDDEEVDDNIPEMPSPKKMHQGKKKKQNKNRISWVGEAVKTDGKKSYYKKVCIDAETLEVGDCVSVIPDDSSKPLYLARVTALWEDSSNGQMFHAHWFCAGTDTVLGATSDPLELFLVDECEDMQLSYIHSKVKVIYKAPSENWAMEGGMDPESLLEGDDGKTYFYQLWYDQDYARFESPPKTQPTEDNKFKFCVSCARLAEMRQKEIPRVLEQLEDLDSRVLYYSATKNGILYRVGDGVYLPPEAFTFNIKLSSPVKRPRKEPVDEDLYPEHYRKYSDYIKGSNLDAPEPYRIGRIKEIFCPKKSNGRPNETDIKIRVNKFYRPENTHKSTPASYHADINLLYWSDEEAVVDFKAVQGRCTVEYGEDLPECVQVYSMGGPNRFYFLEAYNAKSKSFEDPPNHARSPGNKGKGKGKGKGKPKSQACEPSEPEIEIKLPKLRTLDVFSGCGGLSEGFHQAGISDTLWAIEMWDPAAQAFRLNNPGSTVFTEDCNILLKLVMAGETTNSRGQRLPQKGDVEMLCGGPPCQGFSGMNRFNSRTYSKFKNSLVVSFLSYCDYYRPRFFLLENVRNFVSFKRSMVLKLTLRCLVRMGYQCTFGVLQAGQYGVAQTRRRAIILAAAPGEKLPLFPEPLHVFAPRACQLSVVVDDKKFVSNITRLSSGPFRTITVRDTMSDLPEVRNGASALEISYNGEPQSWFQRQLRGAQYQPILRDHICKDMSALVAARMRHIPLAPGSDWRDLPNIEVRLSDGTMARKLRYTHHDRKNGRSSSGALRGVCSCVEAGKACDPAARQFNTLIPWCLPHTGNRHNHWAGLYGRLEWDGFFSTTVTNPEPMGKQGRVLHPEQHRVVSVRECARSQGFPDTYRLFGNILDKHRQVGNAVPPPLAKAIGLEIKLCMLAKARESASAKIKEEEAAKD

[2] = molecular target: T2, DNA (cytosine-5)-methyltransferase 3A (Homo sapiens, UniProt Q9Y6K1); assay: Inhibition of human DNMT3A catalytic domain using AdoMet assessed as reduction of methylation in 5'-biotin/3' 6-carboxyfluorescein labeled DNA duplex at CpG site at 32 uM after 1 hr by fluorescence assay relative to control
T2 sequence (Q9Y6K1 whole entry, looked up, the tested form may be a part): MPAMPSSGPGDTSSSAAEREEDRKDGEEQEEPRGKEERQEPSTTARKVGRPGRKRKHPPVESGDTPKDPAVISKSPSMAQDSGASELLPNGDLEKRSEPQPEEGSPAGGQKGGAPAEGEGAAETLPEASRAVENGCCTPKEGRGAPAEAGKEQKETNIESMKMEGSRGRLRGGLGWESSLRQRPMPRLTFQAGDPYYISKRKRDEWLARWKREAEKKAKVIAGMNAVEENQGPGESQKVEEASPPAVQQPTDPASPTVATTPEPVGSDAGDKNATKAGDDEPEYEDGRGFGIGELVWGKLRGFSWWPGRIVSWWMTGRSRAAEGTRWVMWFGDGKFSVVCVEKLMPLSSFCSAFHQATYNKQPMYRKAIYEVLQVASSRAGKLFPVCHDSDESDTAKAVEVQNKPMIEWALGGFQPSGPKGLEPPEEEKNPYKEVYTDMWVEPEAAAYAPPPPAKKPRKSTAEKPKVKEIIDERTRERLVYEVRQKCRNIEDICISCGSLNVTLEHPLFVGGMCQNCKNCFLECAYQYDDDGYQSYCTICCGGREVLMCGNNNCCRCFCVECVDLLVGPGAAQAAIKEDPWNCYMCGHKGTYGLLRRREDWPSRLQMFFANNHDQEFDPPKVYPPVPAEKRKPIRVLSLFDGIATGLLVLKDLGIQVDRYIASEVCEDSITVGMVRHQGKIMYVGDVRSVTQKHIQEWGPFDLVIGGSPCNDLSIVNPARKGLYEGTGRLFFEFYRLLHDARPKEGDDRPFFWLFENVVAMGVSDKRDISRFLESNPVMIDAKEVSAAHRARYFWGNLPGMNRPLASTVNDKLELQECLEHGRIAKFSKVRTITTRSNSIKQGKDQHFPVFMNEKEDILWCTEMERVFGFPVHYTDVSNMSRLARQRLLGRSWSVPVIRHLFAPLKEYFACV

[3] = molecular target: T1, DNA (cytosine-5)-methyltransferase 1; assay: Inhibition of full length His-tagged human DNMT1 using SAM/[methyl-3H]SAM assessed as reduction of methylation in biotinylated hemimethylated DNA duplex at 100 uM after 1 hr by scintillation counting method relative to control
[4] = molecular target: T2, DNA (cytosine-5)-methyltransferase 3A; assay: Inhibition of human DNMT3A catalytic domain using AdoMet assessed as reduction of methylation in 5'-biotin/3' 6-carboxyfluorescein labeled DNA duplex at CpG site after 1 hr by fluorescence assay
Method in brief: (§1)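 Human full-length DNMT1 and catalytic DNMT3A tested for methylation of a DNA duplex; the paper gives assay details elsewhere. EC50 from a sigmoid dose-response fit with variable Hill slope; reported as median with SE from at least two independent experiments for DNMT1 and three for DNMT3A; DNMT3A curves run in technical duplicates.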

[5] = molecular target: T2, DNA (cytosine-5)-methyltransferase 3A; assay: Inhibition of human DNMT3A catalytic domain using AdoMet assessed as reduction of methylation in 5'-biotin/3' 6-carboxyfluorescein labeled DNA duplex at CpG site at 10 uM after 1 hr by fluorescence assay relative to control
[6] = molecular target: T1, DNA (cytosine-5)-methyltransferase 1; assay: Inhibition of full length His-tagged human DNMT1 using SAM/[methyl-3H]SAM assessed as reduction of methylation in biotinylated hemimethylated DNA duplex after 1 hr by scintillation counting method; method in brief: as §1
Homo sapiens [7] = species on record: Homo sapiens; assay: Inhibition of DNMT in human KG1 cells assessed as luciferase gene driven CMV promoter demethylation by measuring fold increase in luciferase reactivation at 5 uM after 24 hrs by luciferase reporter gene assay relative to control; format: cell-based
Method in brief: (§2)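 Leukemia KG-1 cells carrying a stable luciferase gene under a partially methylated CMV promoter, treated in 96-well plates for 24 h. Luciferase signal read by luminescence (Britelite); reactivation fold expressed as ratio to non-treated cells. Mean of three experiments with standard error.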

[8] = Solubility of the compound in RPMI-1640 medium; format: physicochemical
Homo sapiens [9] = species on record: Homo sapiens; assay: Inhibition of DNMT in human KG1 cells assessed as luciferase gene driven CMV promoter demethylation by measuring fold increase in luciferase reactivation at 1 uM after 24 hrs by luciferase reporter gene assay relative to control; format: cell-based; method in brief: as §2
Homo sapiens [10] = species on record: Homo sapiens; assay: Inhibition of DNMT in human KG1 cells assessed as luciferase gene driven CMV promoter demethylation by measuring luciferase reactivation at 1 uM after 24 hrs by luciferase reporter gene assay; format: cell-based; method in brief: as §2
Homo sapiens [11] = species on record: Homo sapiens; assay: Inhibition of DNMT in human KG1 cells assessed as luciferase gene driven CMV promoter demethylation by measuring luciferase reactivation at 5 uM after 24 hrs by luciferase reporter gene assay; format: cell-based; method in brief: as §2
Homo sapiens [12] = species on record: Homo sapiens; assay: Inhibition of DNMT in human HCT116 cells assessed as demethylation of CDKN2A promoter at 100 nM after 3 days by COBRA analysis relative to control; format: cell-based
Method in brief: (§3)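 HCT116 colon cancer cells in MEM with HEPES, L-glutamine and 10% FCS, 37 °C, 5% CO2; seeded 1 × 10^5/mL, treated for 3 or 7 days at 100 nM. Bisulfite-converted DNA amplified at the CDKN2A promoter, then digested with BsiEI at 60 °C for 90 min (COBRA); bands quantified on 2% agarose gel. Methylation given as ratio to untreated cells; at least two independent experiments, standard errors.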

KG-1 = assay: Toxicity in human KG1 cells assessed as effect on cell viability at 5 uM after 24 hrs by ATPLite assay; format: cell-based; details: kg-1, 24 h
[13] = Binding affinity to 5'-TATATACGTACGGTGTTTTCACCGTACGTATATA-3' CpG site hairpin duplex DNA (unknown origin) assessed as change in melting temperature at 10 uM
Homo sapiens [14] = species on record: Homo sapiens; assay: Inhibition of DNMT in human HCT116 cells assessed as demethylation of CDKN2A promoter at 100 nM after 7 days by COBRA analysis relative to control; format: cell-based; method in brief: as §3
[15] = Binding affinity to 265 bp pBS DNA at 0.01 to 10 uM after 15 mins using 3'-end labeled using alpha-[32P]-dATP by DNase I footprinting assay
Homo sapiens [16] = species on record: Homo sapiens; assay: Inhibition of DNMT in human KG1 cells assessed as nucleosome occupancy at CMV promoter by measuring increase in luciferase signal at 5 uM after 24 hrs by NOMe-Seq method relative to control; format: cell-based
Homo sapiens [17] = species on record: Homo sapiens; assay: Inhibition of DNMT in human KG1 cells assessed as CpG site demethylation at CMV promoter at 5 uM after 24 hrs by NOMe-Seq method relative to control; format: cell-based
Method in brief: (§4)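 CMV-luc KG-1 acute myeloid leukemia cells in RPMI-1640 with 10% FCS, seeded 2 × 10^5/mL and treated for 24 h at 1 or 5 μM. NOMe-Seq: bisulfite conversion, CMV promoter PCR (40 cycles), cloning and sequencing. CpG methylation and GpC accessibility expressed as ratio of percentage methylated cytosines in treated versus untreated sample.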

[18] = Binding affinity to 117 bp pBS DNA at 0.01 to 10 uM after 15 mins using 3'-end labeled using alpha-[32P]-dATP by DNase I footprinting assay
Homo sapiens [19] = species on record: Homo sapiens; assay: Inhibition of DNMT in human KG1 cells assessed as increase in DNA accessibility by opening the chromatin at 5 uM after 24 hrs by NOMe-Seq method relative to control; format: cell-based; design: scale not given: the % may be the effect or the level left; method in brief: as §4
[20] = Binding affinity to 5'-TATATACGTACTGTGTTTTCACAGTACGTATATA-3' CpG site hairpin duplex DNA (unknown origin) assessed as change in melting temperature at 10 uM
Homo sapiens [21] = species on record: Homo sapiens; assay: Inhibition of DNMT in human KG1 cells assessed as CpG site demethylation at CMV promoter at 1 uM after 24 hrs by NOMe-Seq method relative to control; format: cell-based; method in brief: as §4
Homo sapiens [22] = species on record: Homo sapiens; assay: Inhibition of DNMT in human KG1 cells assessed as increase in DNA accessibility by opening the chromatin at 1 uM after 24 hrs by NOMe-Seq method relative to control; format: cell-based; design: scale not given: the % may be the effect or the level left; method in brief: as §4
Homo sapiens [23] = species on record: Homo sapiens; assay: Inhibition of DNMT in human HCT116 cells assessed as induction of CDKN2A mRNA expression at 100 nM after 7 days by RT qPCR method relative to control; format: cell-based
Method in brief: (§5)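 HCT116 cells seeded 1 × 10^5/mL and exposed to 100 nM for 3 or 7 days. CDKN2A mRNA quantified by RT-qPCR with SYBR chemistry: 95 °C 30 s, then 40 cycles of 95 °C 5 s and 60 °C 30 s, followed by a melt curve. Expressed as fold change relative to untreated cells; at least two independent experiments, standard errors.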

Homo sapiens [24] = species on record: Homo sapiens; assay: Inhibition of DNMT in human KG1 cells assessed as luciferase gene driven CMV promoter demethylation by measuring luciferase reactivation at 0.1 uM after 24 hrs by luciferase reporter gene assay; format: cell-based; method in brief: as §2
Homo sapiens [25] = species on record: Homo sapiens; assay: Inhibition of DNMT in human HCT116 cells assessed as induction of CDKN2A mRNA expression at 100 nM after 3 days by RT qPCR method; format: cell-based; method in brief: as §5

SMILES: c1ccc2c(NCCNc3ncnc4cc(OCC5CCN(CCNc6ccnc7ccccc67)CC5)ccc34)cccc2c1
inhibition [1]: 86%
fold change (FC) (Homo sapiens [7]): 4
inhibition [2]: 90%
inhibition [3]: 94%
EC50 [4]: 0.3 µM
solubility [8]: Soluble
inhibition [5]: 91%
fold change (FC) (Homo sapiens [9]): 4
EC50 [6]: 20 µM

SMILES: COc1cc2nccc(NCCN3CCC(COc4ccc5c(NCCCc6ccccc6)ncnc5c4)CC3)c2cc1OC
inhibition [1]: 57%
inhibition [2]: 95%
inhibition [3]: 81%
EC50 [4]: 1.4 µM
inhibition [5]: 95%
EC50 [6]: 30 µM

SMILES: Clc1ccc(CCNc2ncnc3cc(OCC4CCN(CCNc5ccnc6ccccc56)CC4)ccc23)cc1
inhibition [1]: 75%
inhibition [2]: 100%
inhibition [3]: 97%
EC50 [4]: 1.2 µM
inhibition [5]: 88%
EC50 [6]: 26 µM

SMILES: COc1ccc(CCNc2ncnc3cc(OCC4CCN(CCNc5ccnc6ccccc56)CC4)ccc23)cc1
inhibition [1]: 82%
inhibition [2]: 100%
inhibition [3]: 100%
EC50 [4]: 3.4 µM
inhibition [5]: 82%
EC50 [6]: 27 µM

SMILES: Nc1ncn([C@H]2C[C@H](O)[C@@H](CO)O2)c(=O)n1
inhibition (Homo sapiens [12]): 60%
inhibition (Homo sapiens [21]): 50%
inhibition (Homo sapiens [14]): 80%
Activity (Homo sapiens [22]): 120%

SMILES: c1ccc(-c2ccc(CNc3ncnc4cc(OCC5CCN(CCNc6ccnc7ccccc67)CC5)ccc34)cc2)cc1
inhibition (Homo sapiens [12]): 20%
inhibition [1]: 24%
fold change (FC) (Homo sapiens [7]): 4
inhibition [2]: 83%
fold change (FC) (Homo sapiens [23]): 13
inhibition [3]: 69%
EC50 [4]: 1.1 µM
Activity (KG-1): Non-Toxic
inhibition (Homo sapiens [24]): Active
inhibition [5]: 86%
inhibition (Homo sapiens [14]): 71%
Activity (Homo sapiens [25]): inactive
fold change (FC) (Homo sapiens [16]): 4.2
inhibition (Homo sapiens [17]): 52%
Activity (Homo sapiens [19]): 87%
fold change (FC) (Homo sapiens [9]): 4
EC50 [6]: 100 µM

The next lines start with results.

inhibition [1]: 38%
inhibition [2]: 99%
inhibition [3]: 98%
EC50 [4]: 4.9 µM
inhibition [5]: 80%
EC50 [6]: 32 µM
SMILES: c1ccc(CCNc2ncnc3cc(OCC4CCN(CCNc5ccnc6ccccc56)CC4)ccc23)cc1

inhibition [1]: 83%
inhibition [2]: 100%
inhibition [3]: 100%
EC50 [4]: 2.1 µM
inhibition [5]: 89%
EC50 [6]: 24 µM
SMILES: Cc1cc(NCCN2CCC(COc3ccc4c(NCCCc5ccccc5)ncnc4c3)CC2)c2ccccc2n1

inhibition [1]: 61%
inhibition [2]: 95%
inhibition [3]: 93%
EC50 [4]: 6.8 µM
inhibition [5]: 76%
EC50 [6]: 73 µM
SMILES: c1ccc(NCCNc2ncnc3cc(OCC4CCN(CCNc5ccnc6ccccc56)CC4)ccc23)cc1

inhibition [1]: 0%
inhibition [2]: 0%
inhibition [3]: 0%
inhibition [5]: 0%
SMILES: c1ccc(CCCNc2ncnc3cc(OCC4CCN(CCNc5cccc6ccccc56)CC4)ccc23)cc1
inhibition (Homo sapiens [10]): inactive
inhibition (Homo sapiens [11]): inactive

inhibition [1]: 0%
inhibition [2]: 98%
inhibition [3]: 97%
EC50 [4]: 1 µM
inhibition [5]: 84%
SMILES: Clc1cccc(CCNc2ncnc3cc(OCC4CCN(CCNc5ccnc6ccccc56)CC4)ccc23)c1

inhibition [1]: 100%
inhibition [2]: 60%
inhibition [3]: 100%
EC50 [4]: 1.9 µM
inhibition [5]: 96%
EC50 [6]: 16 µM
SMILES: c1ccc2c(CCCNc3ncnc4cc(OCC5CCN(CCNc6ccnc7ccccc67)CC5)ccc34)cccc2c1

inhibition [1]: 25%
inhibition [2]: 98%
inhibition [3]: 91%
EC50 [4]: 4.4 µM
Activity [13]: inactive
inhibition [5]: 81%
Activity [15]: inactive
Activity [18]: inactive
Activity [20]: inactive
EC50 [6]: 46 µM
SMILES: c1ccc(CCCNc2ncnc3cc(OCC4CCN(CCNc5ccnc6ccccc56)CC4)ccc23)cc1
inhibition (Homo sapiens [12]): 32%
fold change (FC) (Homo sapiens [7]): 4
Activity (KG-1): Non-Toxic
inhibition (Homo sapiens [14]): 42%
fold change (FC) (Homo sapiens [16]): 4.7
inhibition (Homo sapiens [17]): 33%
Activity (Homo sapiens [19]): 77%
fold change (FC) (Homo sapiens [9]): 4
